Results as given in ChEMBL document CHEMBL2311299, “New 2-(aryloxy)-3-phenylpropanoic acids as peroxisome proliferator-activated receptor α/γ dual agonists able to upregulate mitochondrial carnitine shuttle system gene expression” (J Med Chem, 2013).
Values belong to the compound of their own block, whether it stands above or below them. The source made the active and inactive calls. The rule behind the calls is not given here.

How the values were obtained:
[1] = molecular target: T1, Peroxisome proliferator-activated receptor alpha (Homo sapiens) (UniProt Q07869); experiment: Transactivation of GAL4-fused human PPARalpha ligand binding domain expressed in HepG2 cells after 20 hrs by luciferase reporter gene assay relative to WY-14643; type: cell-based
T1 sequence (whole entry): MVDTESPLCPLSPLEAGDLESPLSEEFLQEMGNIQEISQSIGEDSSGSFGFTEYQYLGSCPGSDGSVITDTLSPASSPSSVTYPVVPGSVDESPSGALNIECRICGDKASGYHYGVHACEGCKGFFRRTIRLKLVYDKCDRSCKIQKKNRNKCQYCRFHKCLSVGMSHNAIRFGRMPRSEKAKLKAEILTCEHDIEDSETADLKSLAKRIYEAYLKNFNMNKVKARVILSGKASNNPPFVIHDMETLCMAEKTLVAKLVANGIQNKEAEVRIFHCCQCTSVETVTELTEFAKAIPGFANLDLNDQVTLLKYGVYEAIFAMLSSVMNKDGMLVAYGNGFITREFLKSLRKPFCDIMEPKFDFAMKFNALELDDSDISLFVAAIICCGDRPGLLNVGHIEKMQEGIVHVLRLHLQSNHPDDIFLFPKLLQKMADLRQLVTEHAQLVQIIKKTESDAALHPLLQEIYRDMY
Procedure, shortened: (§1)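 HepG2 cells transiently transfected (calcium phosphate) with Gal4–PPARα-LBD or Gal4–PPARγ-LBD (30 ng), five-Gal4-element TK-luciferase reporter (100 ng) and pCMVβgal (250 ng). 4 h post-transfection, triplicate 20 h ligand treatment up to 10 μM; luciferase read, β-galactosidase measured with ONPG. Efficacy as % of maximal fold induction by Wy-14,643 (α) or rosiglitazone (γ); experiments repeated at least twice.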

[2] = molecular target: T2, Peroxisome proliferator-activated receptor gamma (Homo sapiens, UniProt P37231); experiment: Transactivation of GAL4-fused human PPARgamma ligand binding domain expressed in HepG2 cells after 20 hrs by luciferase reporter gene assay; type: cell-based
T2 sequence (P37231 whole entry): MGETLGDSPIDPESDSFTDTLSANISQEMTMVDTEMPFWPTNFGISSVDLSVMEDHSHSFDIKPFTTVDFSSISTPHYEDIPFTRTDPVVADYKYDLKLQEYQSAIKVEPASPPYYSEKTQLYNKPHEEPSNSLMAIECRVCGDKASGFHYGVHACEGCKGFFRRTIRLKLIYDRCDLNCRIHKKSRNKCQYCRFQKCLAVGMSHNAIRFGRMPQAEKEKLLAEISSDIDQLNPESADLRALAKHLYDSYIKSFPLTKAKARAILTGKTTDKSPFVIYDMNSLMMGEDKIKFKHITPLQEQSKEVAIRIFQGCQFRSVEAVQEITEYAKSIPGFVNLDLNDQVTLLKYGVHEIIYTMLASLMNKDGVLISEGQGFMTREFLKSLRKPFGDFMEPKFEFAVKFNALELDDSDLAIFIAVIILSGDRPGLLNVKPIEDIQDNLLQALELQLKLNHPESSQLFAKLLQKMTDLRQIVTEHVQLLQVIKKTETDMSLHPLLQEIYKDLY

[3] = molecular target: T3, Peroxisome proliferator-activated receptor alpha (Homo sapiens, UniProt Q07869); experiment: Transactivation of GAL4-fused human PPARalpha ligand binding domain expressed in HepG2 cells after 20 hrs by luciferase reporter gene assay; type: cell-based
T3 sequence (Q07869 whole entry): T1 sequence (whole entry)
Procedure, shortened: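 HepG2 cells transiently transfected (calcium phosphate) with Gal4–PPARα-LBD or Gal4–PPARγ-LBD (30 ng), five-Gal4-element TK-luciferase reporter (100 ng) and pCMVβgal (250 ng). 4 h post-transfection, triplicate 20 h ligand treatment up to 10 μM; luciferase read, β-galactosidase measured with ONPG.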

[4] = molecular target: T4, Peroxisome proliferator-activated receptor gamma (Homo sapiens) (UniProt P37231); experiment: Transactivation of GAL4-fused human PPARgamma ligand binding domain expressed in HepG2 cells up to 10 uM after 20 hrs by luciferase reporter gene assay; type: cell-based; procedure, shortened: as §1
T4 sequence (whole entry): T2 sequence (P37231 whole entry)

[5] = molecular target: T1, Peroxisome proliferator-activated receptor alpha (Homo sapiens); experiment: Agonist activity at PPARalpha in human HepG2 cells assessed as upregulation of CAC protein expression at 1 uM after 48 hrs by Western blotting analysis relative to control
[6] = molecular target: T4, Peroxisome proliferator-activated receptor gamma (Homo sapiens); experiment: Binding affinity to PPARgamma-LBD site B (unknown origin) in presence of (S)-2-(biphenyl-4-yloxy)-3-phenylpropanoic acid at 470 uM after 3 hrs by isothermal titration calorimetry assay
Procedure, shortened: (§2)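 ITC at 25 °C on His-tagged PPARγ LBD dialysed into 20 mM Hepes pH 8.0, 1 mM TCEP; DMSO matched (<1%). […] Conditions: ligand 400 μM into 40 μM protein (5); reverse, 400 μM protein into 40 μM ligand (6); 600 μM ligand into 60 μM protein (7); protein 47 μM pre-equilibrated 3 h 1:1 with site-A ligand, titrated with 470 μM ligand (8); reverse titration (9).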

[7] = molecular target: T4, Peroxisome proliferator-activated receptor gamma (Homo sapiens); experiment: Binding affinity to PPARgamma-LBD site A (unknown origin) at 400 uM after 3 hrs by isothermal titration calorimetry assay; procedure, shortened: as §2
[8] = molecular target: T4, Peroxisome proliferator-activated receptor gamma (Homo sapiens); experiment: Binding affinity to PPARgamma-LBD site A and site B (unknown origin) at 40 uM after 3 hrs by isothermal titration calorimetry assay; procedure, shortened: as §2
[9] = molecular target: T1, Peroxisome proliferator-activated receptor alpha (Homo sapiens); experiment: Agonist activity at PPARalpha in human HepG2 cells assessed as upregulation of CPT1 mRNA expression at 1 uM after 24 hrs by RT-PCR analysis relative to control; type: cell-based
Procedure, shortened: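 Serum-starved HepG2 cells (24 h depletion) exposed for 24 h to 1 μM ligand; untreated cells as control; Wy 14,643 (50 μM) reference. Total RNA from 1 × 10^6 cells, reverse transcribed, CAC or CPT1 transcript quantified by real-time PCR against human actin. Means ± SD of three duplicate independent experiments; one-way ANOVA, Bonferroni test versus control.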

[10] = molecular target: T1, Peroxisome proliferator-activated receptor alpha (Homo sapiens); experiment: Agonist activity at PPARalpha in human HepG2 cells assessed as upregulation of CPT1 protein expression at 1 uM after 48 hrs by Western blotting analysis relative to control
[11] = molecular target: T1, Peroxisome proliferator-activated receptor alpha (Homo sapiens); experiment: Agonist activity at PPARalpha in human HepG2 cells assessed as upregulation of CAC mRNA expression at 1 uM after 24 hrs by RT-PCR analysis relative to control; type: cell-based
Procedure, shortened: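 Total RNA from 1 × 10^6 cells, reverse transcribed, CAC or CPT1 transcript quantified by real-time PCR against human actin. Means ± SD of three duplicate independent experiments; one-way ANOVA, Bonferroni test versus control.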

[12] = molecular target: T4, Peroxisome proliferator-activated receptor gamma (Homo sapiens); experiment: Binding affinity to PPARgamma-LBD site B and site C (unknown origin) at 60 uM after 3 hrs by isothermal titration calorimetry assay; procedure, shortened: as §2
[13] = molecular target: T4, Peroxisome proliferator-activated receptor gamma (Homo sapiens); experiment: Binding affinity to PPARgamma-LBD site B (unknown origin) at 600 uM after 3 hrs by isothermal titration calorimetry assay; procedure, shortened: as §2

Emax [1]: 143% | EC50 [2]: 1200 nM | EC50 [3]: 12 nM
Compound: CCc1ccccc1-c1ccc(O[C@@H](Cc2ccccc2)C(=O)O)cc1

Activity [4]: Active | Emax [1]: 131% | EC50 [3]: 240 nM
Compound: CCCc1ccccc1-c1ccc(OC(Cc2ccccc2)C(=O)O)cc1 (racemic)

EC50 [3]: 100 nM
Compound: CC(C)c1ccccc1-c1ccc(OC(Cc2ccccc2)C(=O)O)cc1 (single isomer, unassigned; form 2) [listing 1 of 2 here]

Emax [1]: 155% | EC50 [2]: 1360 nM | EC50 [3]: 67 nM
Compound: Cc1ccccc1-c1ccc(O[C@@H](Cc2ccccc2)C(=O)O)cc1

Activity [4]: Active | Emax [1]: 145% | Ka [12]: 1.3 ×10⁵ /M | Ka [13]: 1.34 ×10⁵ /M
Compound: CC(C)c1ccccc1-c1ccc(OC(Cc2ccccc2)C(=O)O)cc1 (single isomer, unassigned; form 2) [listing 2 of 2 here]

Emax [1]: 124% | EC50 [2]: 2300 nM | EC50 [3]: 130 nM
Compound: COc1ccccc1-c1ccc(O[C@@H](Cc2ccccc2)C(=O)O)cc1

Emax [1]: 68% | EC50 [2]: 690 nM | EC50 [3]: 120 nM
Compound: O=C(O)[C@H](Cc1ccccc1)Oc1ccc(-c2ccccc2F)cc1

Activity [4]: Active | Emax [1]: 107% | EC50 [3]: 500 nM
Compound: CCCCCc1ccccc1-c1ccc(OC(Cc2ccccc2)C(=O)O)cc1 (racemic)

The next lines start with the compound.

Compound: Cc1cccc(C)c1-c1ccc(O[C@@H](Cc2ccccc2)C(=O)O)cc1
Emax [1]: 123% | EC50 [2]: 2540 nM | EC50 [3]: 230 nM

Compound: Cc1cc(O[C@@H](Cc2ccccc2)C(=O)O)ccc1-c1ccccc1
Emax [1]: 120% | EC50 [2]: 700 nM | EC50 [3]: 80 nM

Compound: CC(C)c1ccccc1-c1ccc(OC(Cc2ccccc2)C(=O)O)cc1 (single isomer, unassigned; form 1) [listing 1 of 2 here]
EC50 [2]: 1000 nM | EC50 [3]: 12 nM

Compound: Cc1cccc(-c2ccc(OC(Cc3ccccc3)C(=O)O)cc2)c1 (racemic)
Emax [1]: 69% | EC50 [2]: 460 nM | EC50 [3]: 220 nM

Compound: CC(C)c1ccccc1-c1ccc(OC(Cc2ccccc2)C(=O)O)cc1 (single isomer, unassigned; form 1) [listing 2 of 2 here]
Emax [1]: 147% | Activity [5]: Active | Ka [6]: 1.87 ×10⁵ /M | Ka [7]: 3.6 ×10⁵ /M | Ka [8]: 3.1 ×10⁵ /M | fold change (FC) [9]: 2.3 | Activity [10]: Active | fold change (FC) [11]: 1.5

Compound: CC(C)(Sc1ccc(CCN(CCCCC2CCCCC2)C(=O)NC2CCCCC2)cc1)C(=O)O
Activity [9]: Active

Compound: O=C(O)[C@H](Cc1ccccc1)Oc1ccc(-c2ccccc2-c2ccccc2)cc1
Emax [1]: 132% | EC50 [2]: 1400 nM | EC50 [3]: 44 nM

Compound: Cc1ccc(-c2ccc(O[C@@H](Cc3ccccc3)C(=O)O)cc2)cc1
Emax [1]: 74% | EC50 [2]: 590 nM | EC50 [3]: 210 nM

Compound: O=C(O)C(Cc1ccccc1)Oc1ccc(-c2ccccc2CCc2ccccc2)cc1 (racemic)
Activity [4]: Active | Emax [1]: 73% | EC50 [3]: 280 nM

Compound: O=C(O)[C@H](Cc1ccccc1)Oc1ccc(-c2ccccc2C(F)(F)F)cc1
Emax [1]: 126% | EC50 [2]: 1000 nM | EC50 [3]: 22 nM

Compound: O=C(O)[C@H](Cc1ccccc1)Oc1ccc(-c2ccccc2)cc1
Emax [1]: 116%

Compound: Cc1cccc(Nc2cc(Cl)nc(SCC(=O)O)n2)c1C
Activity [4]: inactive

Compound: Cc1ccccc1-c1ccc(O[C@@H](Cc2ccccc2)C(=O)O)cc1C
Emax [1]: 133% | EC50 [2]: 640 nM | EC50 [3]: 31 nM

Compound: Cc1cc(OC(Cc2ccccc2)C(=O)O)cc(C)c1-c1ccccc1 (racemic)
Emax [1]: 50% | EC50 [2]: 2040 nM | EC50 [3]: 2100 nM

Compound: Cc1cc(-c2ccccc2)ccc1O[C@@H](Cc1ccccc1)C(=O)O
Emax [1]: 68% | EC50 [2]: 700 nM | EC50 [3]: 990 nM

Compound: Cc1cc(-c2ccccc2)cc(C)c1O[C@@H](Cc1ccccc1)C(=O)O
Emax [1]: 61% | EC50 [2]: 3100 nM | EC50 [3]: 1130 nM
